GPR7 antag: GPR7 receptor antagonists, primary screen, cell-based, fluorescence, single concentration; GPR7-expressing cells, fluorescence antagonist assay; AID 1861, 2009; inhibition, % at 4.4 µM; actives 1.1% (n = 290,000); Neuropeptides B/W receptor type 1 (Homo sapiens), P48145; in the data active = inhibition above about 16%, passing the limit was not always enough;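 also: cells stimulated with the agonist NPW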
Target sequence (P48145 whole entry, looked up): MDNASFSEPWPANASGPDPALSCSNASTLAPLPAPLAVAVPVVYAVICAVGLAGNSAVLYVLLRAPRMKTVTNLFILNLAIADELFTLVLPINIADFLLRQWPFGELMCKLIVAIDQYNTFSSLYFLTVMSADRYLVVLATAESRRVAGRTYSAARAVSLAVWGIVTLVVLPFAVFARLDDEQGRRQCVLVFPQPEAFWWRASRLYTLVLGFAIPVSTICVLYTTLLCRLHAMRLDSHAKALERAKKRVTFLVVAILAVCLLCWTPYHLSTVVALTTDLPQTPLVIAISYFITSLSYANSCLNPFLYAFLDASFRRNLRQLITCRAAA
OX1R antag-1: antagonists of human orexin 1 receptor (OX1R) | inhibition, % at 6.6 µM | OX1R-expressing cells, FRET antagonist read-out | actives 1.8% (n = 330,000); in the data active = inhibition mostly above about 38%, no sharp cut-off; inactive = mostly below about 40%
Target sequence (O43613 whole entry, looked up): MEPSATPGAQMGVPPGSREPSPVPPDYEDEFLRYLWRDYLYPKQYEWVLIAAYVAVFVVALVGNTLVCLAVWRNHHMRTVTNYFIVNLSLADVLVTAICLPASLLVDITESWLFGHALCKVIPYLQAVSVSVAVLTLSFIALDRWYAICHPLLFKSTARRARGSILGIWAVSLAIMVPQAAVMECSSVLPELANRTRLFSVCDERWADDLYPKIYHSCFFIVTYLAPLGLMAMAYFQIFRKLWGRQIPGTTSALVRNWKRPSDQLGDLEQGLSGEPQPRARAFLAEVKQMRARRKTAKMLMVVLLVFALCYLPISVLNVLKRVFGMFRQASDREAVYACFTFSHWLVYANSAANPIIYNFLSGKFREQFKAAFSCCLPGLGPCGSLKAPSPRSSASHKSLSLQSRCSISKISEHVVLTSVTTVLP
TAAR1 antag: human TAAR1 antagonists, primary screen, Fluo-8 calcium fluorescence, CHO RD-HGA16 cells; inhibition, % at 3 µM; AID 624466, 2012; antagonist; actives 1.5% (n = 360,000);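 active = inhibition above a per-plate cutoff, the mean inhibition of test compounds on that plate plus 3 SD, cut at about 49% in these data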
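System: CHO RD-HGA16 cells bearing hTAAR1. Reagent: EC80 β-phenethylamine stimulus. Schedule: seeding 17-24 h prior, 75-min 37 °C, 30-min RT dye loading. Signal: Fluo-8 intracellular calcium dye fluorescence, real-time kinetic reads. Read-out: % inhibition from peak post-agonist over basal fluorescence ratio. Benchmarks: vehicle wells and EC80 agonist wells. Replicates: n of 1.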
TAAR1 agonist: human TAAR1 agonists, primary screen, Fluo-8 calcium fluorescence, CHO RD-HGA16 cells; activation, % at 3 µM; vehicle wells 0%, saturating PEA agonist 100%; Trace amine-associated receptor 1 (Homo sapiens), Q96RJ0; actives 0.99% (n = 360,000);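 active = activation above the mean activation of all test compounds in the run plus 3 SD, cut at about 38% in these data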
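System: CHO-derived RD-HGA16 cells with stable Gα16 and human TAAR1 / Times: 17-24 h plating, Fluo-8 75 min 37 °C, 30 min RT / Technique: calcium-sensitive Fluo-8 signal, excitation 470-495, emission 515-575 nm / Measure: % activation relative to PEA EC100 response / Benchmarks: DMSO and PEA EC100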
CHO parental Ca: ATP-evoked calcium signal inhibitors, parental CHO, primary screen, counter-screen for OX1R antagonist project, cell-based, fluorescence, Fluo-8 calcium dye; inhibition, % at 5.6 µM; AID 463079, 2010; actives 0.63% (n = 330,000); parental CHO-K1, ATP-induced calcium, Fluo-8 fluorescence;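 active = inhibition above that plate's mean sample inhibition plus 3 SD, cut at about 26% in these data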
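Test system: untransfected parental CHO cell line; also added: ATP stimulus; dosing: 5.6 µM, single dose; signal: calcium-sensitive Fluo-8 fluorescence; measure: percent inhibition of ATP-evoked calcium rise, normalized to controls; benchmarks: low control ATP plus DMSO, high control DMSO only; replication: one well per compound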
OX1R antag-2: OX1R (HCRTR1) antagonists, primary screen, fluorescence, CHO/OX1R cells, Fluo-8 calcium, orexin A. actives 0.43% (n = 330,000). AID 434989, 2010. Orexin/Hypocretin receptor type 1 (Homo sapiens), O43613. Fluo-8 calcium fluorescence. inhibition, % at 5 µM;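 active = inhibition above its plate's threshold, mean inhibition of all tested compounds on the plate plus 3 SD, cut at about 37% in these data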
GPR7 antag cf: GPR7 receptor antagonists, confirmation, cell-based, fluorescence, single concentration. actives 52% (n = 2,400). shares compounds with GPR7 antag. GPR7-expressing cells, calcium fluorescence antagonist mode. inhibition, % at 4.4 µM; in the data active = inhibition above about 24%;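 also: stimulated with the GPR7 agonist NPW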
MCHR1 antag: MCHR1 antagonists in cells, counter-screen for GPR7 antagonist project, cell-based, fluorescence, human; shares compounds with GPR7 antag; MCHR1-expressing cells, fluorescence antagonist assay; inhibition, % at 4.4 µM; actives 62% (n = 2,400); in the data active = inhibition above about 22%
Large screens that a line does not name were inactive (follow-up assays come after a bar, where shown). The list is not random: actives were taken first. Their share in the collection is about 4.6%.

Cc1ccccc1OCCNc1cc(N2CCNCC2)ccc1[N+](=O)[O-]	GPR7 antag 30.3 (no result: TAAR1 antag, TAAR1 agonist) | GPR7 antag cf 47.5 | MCHR1 antag 66.1
Cc1cccnc1C(c1ccc(F)cc1)N(C)C(=O)C1CCN(CCOc2ccc(Cl)cc2Cl)CC1 (configuration not stated)	none (no result: GPR7 antag, OX1R antag-1, CHO parental Ca, OX1R antag-2)
CCCCCC(=O)NC1CCCCN(C)C1=O (configuration not stated)	none (no result: GPR7 antag, OX1R antag-1, CHO parental Ca, OX1R antag-2)
O=c1[nH][nH]c(C(F)(F)F)c1C=NCc1ccc(Cl)cc1	none
COc1ccccc1NC(=O)COC(=O)/C=C/c1ccc2c(c1)OCO2	GPR7 antag 33.3 | GPR7 antag cf inactive | MCHR1 antag inactive
COc1ccc(CC(=O)N/N=C(\C)c2cccs2)cc1	GPR7 antag 30.8 | GPR7 antag cf inactive | MCHR1 antag inactive
CCCCCCCCCCOC(=O)Cn1c(COc2ccc(Cl)cc2)[n+](C)c2ccccc21	GPR7 antag 60.2, TAAR1 agonist 47.1, CHO parental Ca 33.4 | GPR7 antag cf 66.4 | MCHR1 antag 70.5
Cc1ccc(CC(=O)N2CCN(c3ccc([N+](=O)[O-])cc3)CC2)cc1	GPR7 antag 39.5 | GPR7 antag cf 42.6 | MCHR1 antag 40.6
COc1cccc(CNS(=O)(=O)c2ccc3c(c2)CCN3C(=O)C2CC2)c1	none
COc1ccc(CC(=O)O/N=C(\N)Cc2cccc3ccccc23)cc1	none
CCC(C)(C)c1ccc(OCCCC[n+]2cccc(C)c2)c(C(C)(C)CC)c1	GPR7 antag 21.1 (no result: OX1R antag-1, CHO parental Ca, OX1R antag-2) | GPR7 antag cf 77.7 | MCHR1 antag 90.5
C[C@@H]1CCCCO[C@@H](CN(C)C(=O)c2ccncc2)[C@@H](C)CN([C@H](C)CO)C(=O)c2cc(NC(=O)Cc3ccccc3)ccc2O1	none (no result: GPR7 antag, OX1R antag-1, CHO parental Ca, OX1R antag-2)
O=C(OC1CCN(c2ccc([N+](=O)[O-])cc2)CC1)c1ccccc1	GPR7 antag 29.4 | GPR7 antag cf 47.3 | MCHR1 antag 68.2
Oc1ccc(Nc2nc(-c3ccccc3)nc3ccccc23)cc1	none (no result: TAAR1 antag, TAAR1 agonist)
CCC1=NN(C(=O)c2ccc(Cl)cc2)C(O)(c2ccc(C)cc2)C1 (configuration not stated)	none (no result: OX1R antag-1, CHO parental Ca, OX1R antag-2)
COc1ccc(C(CCNCc2ccc(N(C)C)cc2)C(C)C)cc1 (configuration not stated)	GPR7 antag 23.8 | GPR7 antag cf inactive | MCHR1 antag 49.6
CCCCCn1c(C)c(CC(=O)Nc2ccc(Oc3cccnc3)c(C)c2)c2ccccc21	none (no result: GPR7 antag, OX1R antag-1, CHO parental Ca, OX1R antag-2)
COC(=O)c1cnn2c(C(F)(F)F)cc(-c3ccccc3)nc12	none
O=C(c1c(F)c(F)c(F)c(F)c1F)N1CCN(c2cccc(C(F)(F)F)c2)CC1	none
COc1ccccc1C(=O)N1CCN(c2cccc(Cl)c2)CC1	GPR7 antag 25.0 | GPR7 antag cf inactive | MCHR1 antag 25.1
Cc1ccc(S(=O)(=O)N(C)S(=O)(=O)c2ccc(C#N)cc2)cc1	GPR7 antag 24.7 (no result: TAAR1 antag, TAAR1 agonist) | GPR7 antag cf inactive | MCHR1 antag 25.0
O=C(CN1C(=O)/C(=C/c2ccccc2F)Sc2ccccc21)NCCCN1CCOCC1	none
COc1ccccc1CC(=O)N1CCN(c2cccc(C(F)(F)F)c2)CC1	GPR7 antag 26.4 | GPR7 antag cf 37.9 | MCHR1 antag 37.9
Nc1nonc1-n1nnc(C(=O)N/N=C/c2cccc(Cl)c2)c1-c1ccc2c(c1)OCO2	none
CCCCS(=O)(=O)N1C2=NC(C(=O)OCC)=C(C(=O)OCC)C3N(Cc4ccc(C#N)cc4)c4ccccc4[C@]23C[C@H]1C(=O)OC (some centres not stated)	none (no result: GPR7 antag, OX1R antag-1, CHO parental Ca, OX1R antag-2)
CCCCCCCCCCOC(=O)Cn1c(COc2ccccc2)[n+](C)c2ccccc21	GPR7 antag 71.3, CHO parental Ca 62.3, OX1R antag-2 72.5 | GPR7 antag cf 77.4 | MCHR1 antag 93.6
O=C(/C=C/c1cccc([N+](=O)[O-])c1)N1CCN(c2ccccc2F)CC1	none
C[C@@H]1CCCCO[C@H](CN(C)S(=O)(=O)c2cn(C)cn2)[C@@H](C)CN([C@H](C)CO)C(=O)c2cc(NC(=O)CCCN(C)C)ccc2O1	none (no result: GPR7 antag, OX1R antag-1, CHO parental Ca, OX1R antag-2)
COC(=O)[C@@]12C[C@@H](CC(=O)NCc3cccc(C(F)(F)F)c3)C(=O)N(Cc3ccccc3)C1=CCC(C)(C)C2	none (no result: GPR7 antag, OX1R antag-1, CHO parental Ca, OX1R antag-2)
COc1ccccc1CC(=O)N1CCN(c2ccc([N+](=O)[O-])cc2)CC1	GPR7 antag 24.9 | GPR7 antag cf inactive | MCHR1 antag 35.9
O=C(Nc1ccccc1)N1CCN(c2ccccc2)CC1	none (no result: GPR7 antag, OX1R antag-1, CHO parental Ca, OX1R antag-2)
O=C(c1ccccc1F)N1CCN(c2cccc(C(F)(F)F)c2)CC1	GPR7 antag 22.7 | GPR7 antag cf inactive | MCHR1 antag inactive
CCOc1ccccc1N1CCN(C(=O)/C=C/c2cccc([N+](=O)[O-])c2)CC1	GPR7 antag 21.3 | GPR7 antag cf 32.3 | MCHR1 antag 41.2
CCOc1ccc(N(C)S(=O)(=O)c2cc(-c3cc(C)no3)ccc2C)cc1	GPR7 antag 32.0, TAAR1 antag 64.6 | GPR7 antag cf inactive | MCHR1 antag 73.9
CC(C)OC(=O)CSc1nnc(CNc2ccc(Cl)cc2)n1Cc1ccccc1	GPR7 antag 26.5, CHO parental Ca 55.0, OX1R antag-2 53.3 | GPR7 antag cf 23.8 | MCHR1 antag 51.3
COC(=O)C1=C(C)N(Cc2ccc(C(F)(F)F)cc2)C(=NCc2cc(OC)c(OC)c(OC)c2)NC1c1cccc(Cl)c1 (configuration not stated)	none (no result: GPR7 antag, OX1R antag-1, CHO parental Ca, OX1R antag-2)
CCCCCCCCCCOC(=O)Cn1c(COc2cccc(C)c2)[n+](C)c2ccccc21	GPR7 antag 45.2, TAAR1 antag 65.1, TAAR1 agonist 41.6, CHO parental Ca 65.3, OX1R antag-2 74.9 | GPR7 antag cf 67.7 | MCHR1 antag 85.3
CCc1ccc(NC(=S)N2CCC(NC(=O)c3ccccc3OC)CC2)cc1	none
CCCCCCCCCCOC(=O)Cn1c(COc2ccccc2C)[n+](C)c2ccccc21	GPR7 antag 27.9, CHO parental Ca 43.2, OX1R antag-2 53.1 (no result: TAAR1 antag, TAAR1 agonist) | GPR7 antag cf 83.4 | MCHR1 antag 87.5
Cc1ccccc1Nc1nc(N)nc(COC(=O)c2cccc(S(=O)(=O)N(C)C)c2)n1	none
Cc1cccc(C)c1NC(=O)C1(C)CSCC(=O)N1CCCN1CCOCC1 (configuration not stated)	none (no result: GPR7 antag, OX1R antag-1, CHO parental Ca, OX1R antag-2)
CN(C)C1=NC[C@H](Cc2ccccc2)N1CCC1CCCC1	none (no result: GPR7 antag)
